Hit rate of the full screen: of about 65,000 compounds, about 1,400 (2.2%) were called active. What follows is part of a selection rich in actives, with near analogues and random picks from the rest. Values without a mark were called inactive.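 Rule for the calls: active = growth inhibition at or above a cutoff equal to the mean over every tested compound plus 3 SD (cut at about 60% in these data); inactive = the rest.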

This assay can be described thus: growth inhibitors of E. coli tolC mutant, primary screen, strain BW25113 ΔtolC::kan, 384-well (AID 573). The following applies: OD615, stronger effect = higher value, concentration not given here. Summed up: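 Test system: tolC-deleted E. coli BW25113 | Medium: LB with kanamycin 50 µg/mL | Compound dosing: Single concentration, 10 µM final per compound | Schedule: 37 °C, 20 h exposure | Measured by: OD at 615 nm | Evaluation: Percent growth inhibition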
Regarding `CCOC(=O)c1c(-c2ccccc2)oc2ccc(OC(=O)N(C)C)cc12`, the growth inhibition is 96.5% (active).
With `CCC(=NCCCO)c1c(O)n(-c2ccc(OC)cc2)c(=O)[nH]c1=O` the figure was -12.6%; with `CCCCCCN=C(CC)c1c(O)n(CCCC)c(=O)[nH]c1=O`, 90.2% (active); with `CCCC(C)n1[nH]c(=O)c2c1NC(=O)CSC2c1ccc(OC)c(OC)c1` (stereo not given), -7.28%.
As for `CCN1c2nc3c(C)cccn3c(=O)c2CC2(C(=O)N(C)C(=O)N(C)C2=O)C1C` (stereo not given), the figure is -0.7%; as for `CCC(=NCc1ccco1)c1c(O)n(Cc2ccccc2)c(=O)[nH]c1=O`, 7.19%.
In the case of `c1cncc(CNC2=NCCC2)c1`, the growth inhibition is -5.19%.
Consider `C=Cn1ccnc1P(=S)(c1cc(N(CC)CC)ns1)c1nccn1C=C`, for which the growth inhibition was 8.14%.
With `C/C(CCc1c[nH]c2ccccc12)=N\O` the figure was -11.1%; with `Cn1c(C(=O)N2CCC(C(=O)N3CCC4(CC3)OCCO4)CC2)cc2sccc21`, 3.04%.
